Measurements published in ChEMBL document CHEMBL3351359, “Design and synthesis of novel 2,4-diaryl-5H-indeno[1,2-b]pyridine derivatives, and their evaluation of topoisomerase inhibitory activity and cytotoxicity” (Bioorg Med Chem, 2015).

Assays:
[1] = molecular target: DNA topoisomerase 2-alpha (Homo sapiens) (UniProt P11388); test: Inhibition of human recombinant topoisomerase-2 alpha assessed as conversion of super-coiled plasmid DNA pBR322 to relaxed DNA at 100 uM after 30 mins by ethidium bromide staining-based agarose gel electrophoresis (reference value: 32.4%)
How it was run: (§1)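 Supercoiled pBR322 (200 ng) incubated with 1 unit human topo IIα, with or without compound, for 30 min at 30 °C. Buffer: 10 mM Tris-HCl pH 7.9, 50 mM NaCl, 5 mM MgCl2, 1 mM EDTA, 1 mM ATP, 15 μg/mL BSA. Stopped with EDTA. Run on 1% agarose in TAE at 25 V for 4 h, stained with ethidium bromide, supercoiled DNA quantified under UV.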

[2] = molecular target: T1, DNA topoisomerase 1 (Homo sapiens) (UniProt P11387); test: Inhibition of human recombinant topoisomerase-1 assessed as conversion of super-coiled plasmid DNA pBR322 to relaxed DNA at 100 uM after 30 mins by ethidium bromide staining-based agarose gel electrophoresis (reference value: 45.2%)
T1 sequence (whole entry): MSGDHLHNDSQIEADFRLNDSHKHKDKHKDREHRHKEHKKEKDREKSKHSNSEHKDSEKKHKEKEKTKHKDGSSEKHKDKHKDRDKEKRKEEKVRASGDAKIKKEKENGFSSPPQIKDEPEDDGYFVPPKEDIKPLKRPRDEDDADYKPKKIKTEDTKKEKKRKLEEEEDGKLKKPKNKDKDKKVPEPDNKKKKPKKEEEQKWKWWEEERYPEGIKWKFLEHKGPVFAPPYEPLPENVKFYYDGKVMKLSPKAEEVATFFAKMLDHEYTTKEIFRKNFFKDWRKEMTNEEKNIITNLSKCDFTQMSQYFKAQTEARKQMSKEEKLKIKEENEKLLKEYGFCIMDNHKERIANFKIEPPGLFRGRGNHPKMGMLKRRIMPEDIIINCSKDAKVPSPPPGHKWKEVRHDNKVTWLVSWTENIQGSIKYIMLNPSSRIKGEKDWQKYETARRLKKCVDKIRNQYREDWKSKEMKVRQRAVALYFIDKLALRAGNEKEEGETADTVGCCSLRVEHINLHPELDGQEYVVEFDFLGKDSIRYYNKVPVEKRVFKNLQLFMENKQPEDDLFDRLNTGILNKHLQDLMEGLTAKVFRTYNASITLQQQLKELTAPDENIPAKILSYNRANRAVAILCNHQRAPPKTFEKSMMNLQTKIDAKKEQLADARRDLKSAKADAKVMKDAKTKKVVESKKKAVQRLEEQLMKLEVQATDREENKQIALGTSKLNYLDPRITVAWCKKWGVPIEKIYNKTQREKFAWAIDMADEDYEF
How it was run: (§2)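 Relaxation of supercoiled pBR322 (100 ng) by 0.4 units recombinant human topo I, with or without compound (20 mM DMSO stocks), for 30 min at 37 °C. Buffer: 10 mM Tris-HCl pH 7.9, 150 mM NaCl, 0.1% BSA, 1 mM spermidine, 5% glycerol. Stopped with sarcosyl. Run on 1% agarose in TAE at 15 V for 7 h, stained with ethidium bromide, bands quantified under UV.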

MCF7 = test: Cytotoxicity against human MCF7 cells after 2 days by CCK-8 assay; type: functional, cell-based; conditions: MCF7, 48 h
How it was run: (§3)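 Cells seeded at 2~4 × 10^4 per well, grown overnight in medium with 10% FBS at 37 °C, 5% CO2. On day 2, after 4 h FBS starvation, medium replaced with medium containing graded compound concentrations. On day 4, CCK-8 added for 4 h, then absorbance read at 450 nm. IC50 from four-parameter logistic fit. Mean ± S.D. of three experiments, each run in triplicate.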

DU-145 = test: Cytotoxicity against human DU145 cells after 2 days by CCK-8 assay; type: functional, cell-based; conditions: DU-145, 48 h; how it was run: as §3
[3] = Cytotoxicity against human HCT15 cells after 2 days by CCK-8 assay; type: functional, cell-based; conditions: HCT-15, 48 h; how it was run: as §3
[4] = molecular target: T1, DNA topoisomerase 1 (Homo sapiens); test: Inhibition of human recombinant topoisomerase-1 assessed as conversion of super-coiled plasmid DNA pBR322 to relaxed DNA at 100 uM after 30 mins by ethidium bromide staining-based agarose gel electrophoresis (reference value: 62.9%); how it was run: as §2
[5] = molecular target: DNA topoisomerase 2-alpha (Homo sapiens) (UniProt P11388); test: Inhibition of human recombinant topoisomerase-2 alpha assessed as conversion of super-coiled plasmid DNA pBR322 to relaxed DNA at 100 uM after 30 mins by ethidium bromide staining-based agarose gel electrophoresis (reference value: 87.8%); how it was run: as §1
[6] = molecular target: DNA topoisomerase 2-alpha (Homo sapiens) (UniProt P11388); test: Inhibition of human recombinant topoisomerase-2 alpha assessed as conversion of super-coiled plasmid DNA pBR322 to relaxed DNA at 20 uM after 30 mins by ethidium bromide staining-based agarose gel electrophoresis (reference value: 46.7%); how it was run: as §1
[7] = molecular target: DNA topoisomerase 2-alpha (Homo sapiens) (UniProt P11388); test: Inhibition of human recombinant topoisomerase-2 alpha assessed as conversion of super-coiled plasmid DNA pBR322 to relaxed DNA at 100 uM after 30 mins by ethidium bromide staining-based agarose gel electrophoresis relative to etoposide
[8] = molecular target: T1, DNA topoisomerase 1 (Homo sapiens); test: Inhibition of human recombinant topoisomerase-1 assessed as conversion of super-coiled plasmid DNA pBR322 to relaxed DNA at 100 uM after 30 mins by ethidium bromide staining-based agarose gel electrophoresis relative to camptothecin
HeLa = test: Cytotoxicity against human HeLa cells after 2 days by CCK-8 assay; type: functional, cell-based; conditions: 48 h; how it was run: as §3

DNA topoisomerase 2-alpha (Homo sapiens), sequence (P11388 whole entry): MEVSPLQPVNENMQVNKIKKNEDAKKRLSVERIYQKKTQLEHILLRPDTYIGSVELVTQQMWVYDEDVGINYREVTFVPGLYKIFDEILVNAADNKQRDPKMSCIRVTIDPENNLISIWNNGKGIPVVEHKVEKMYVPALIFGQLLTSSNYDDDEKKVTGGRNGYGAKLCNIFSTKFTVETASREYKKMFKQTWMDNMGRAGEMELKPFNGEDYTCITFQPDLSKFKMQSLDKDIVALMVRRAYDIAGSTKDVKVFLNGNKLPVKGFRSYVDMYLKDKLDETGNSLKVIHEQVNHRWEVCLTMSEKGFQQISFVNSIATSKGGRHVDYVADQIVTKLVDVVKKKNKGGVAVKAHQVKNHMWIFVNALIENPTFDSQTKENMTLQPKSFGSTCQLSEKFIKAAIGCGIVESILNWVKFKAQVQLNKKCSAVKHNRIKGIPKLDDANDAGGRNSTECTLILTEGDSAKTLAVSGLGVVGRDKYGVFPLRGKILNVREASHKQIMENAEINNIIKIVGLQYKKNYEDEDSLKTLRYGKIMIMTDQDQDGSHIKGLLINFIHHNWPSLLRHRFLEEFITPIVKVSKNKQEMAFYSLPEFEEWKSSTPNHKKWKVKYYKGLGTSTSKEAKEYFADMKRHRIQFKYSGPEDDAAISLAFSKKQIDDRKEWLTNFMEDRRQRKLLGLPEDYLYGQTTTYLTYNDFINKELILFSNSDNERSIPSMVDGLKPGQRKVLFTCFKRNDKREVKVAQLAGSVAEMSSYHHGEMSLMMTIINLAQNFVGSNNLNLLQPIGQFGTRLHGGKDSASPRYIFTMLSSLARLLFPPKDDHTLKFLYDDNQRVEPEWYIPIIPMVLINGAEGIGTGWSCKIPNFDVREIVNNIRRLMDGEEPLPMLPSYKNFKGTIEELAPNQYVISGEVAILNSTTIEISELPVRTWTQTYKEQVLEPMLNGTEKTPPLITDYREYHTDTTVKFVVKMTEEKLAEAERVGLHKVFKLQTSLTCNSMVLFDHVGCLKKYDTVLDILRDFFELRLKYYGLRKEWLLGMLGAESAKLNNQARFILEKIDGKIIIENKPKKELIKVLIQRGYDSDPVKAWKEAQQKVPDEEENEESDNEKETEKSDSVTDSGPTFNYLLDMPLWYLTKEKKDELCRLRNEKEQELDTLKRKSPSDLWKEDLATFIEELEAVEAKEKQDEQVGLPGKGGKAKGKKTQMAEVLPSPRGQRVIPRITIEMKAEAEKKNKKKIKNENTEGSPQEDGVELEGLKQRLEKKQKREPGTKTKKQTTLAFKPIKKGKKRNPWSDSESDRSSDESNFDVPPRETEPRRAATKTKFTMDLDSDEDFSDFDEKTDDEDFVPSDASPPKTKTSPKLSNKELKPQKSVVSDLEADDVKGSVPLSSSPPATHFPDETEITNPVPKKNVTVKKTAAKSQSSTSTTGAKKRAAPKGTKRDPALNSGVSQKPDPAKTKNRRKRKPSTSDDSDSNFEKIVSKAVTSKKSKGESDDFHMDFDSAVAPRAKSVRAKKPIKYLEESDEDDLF

With `c1ccc(-c2cc(-c3ccccn3)c3c(n2)-c2ccccc2C3)nc1` the inhibition [1] was 10.2% and the inhibition [2] was 6.2%.
Work on `c1ccc(-c2cc(-c3ccco3)c3c(n2)-c2ccccc2C3)nc1` yielded an inhibition [1] of 17.7% and an inhibition [2] of 0.6%.
Work on `c1csc(-c2cc(-c3ccsc3)nc3c2Cc2ccccc2-3)c1` yielded an IC50 (MCF7) greater than 50 µM, an IC50 (DU-145) greater than 50 µM and an IC50 [3] greater than 50 µM. The inhibition [4] was 4.1% and the inhibition [5] was 17.8%.
`COc1cccc2c1C(=O)c1c(O)c3c(c(O)c1C2=O)C[C@@](O)(C(=O)CO)C[C@@H]3O[C@H]1C[C@H](N)[C@H](O)[C@H](C)O1` [DOXORUBICIN] showed an IC50 (MCF7) of 0.4 µM and an IC50 [3] of 1.08 µM.
With `c1ccc(-c2cc(-c3cccs3)nc3c2Cc2ccccc2-3)cc1` the inhibition [6] was 0%, the IC50 (MCF7) was greater than 50 µM and the IC50 (DU-145) was greater than 50 µM. For the same compound, the IC50 [3] was greater than 50 µM, the inhibition [4] was 5.8% and the inhibition [5] was 56%.
In the case of `c1coc(-c2cc(-c3ccco3)c3oc4ccccc4c3n2)c1`, the Ratio [7] is reported as 1.11 and the fold change (FC) [8] is reported as 0.6.
With `c1coc(-c2cc(-c3cccs3)nc3c2CCc2ccccc2-3)c1` the Ratio [7] was less than 0.2 and the Ratio [8] was 0.97.
Compound `c1ccc(-c2cc(-c3ccoc3)c3c(n2)-c2ccccc2C3)nc1` has an inhibition [1] of 17.5% and an inhibition [2] of 8.6%.
Work on `c1cncc(-c2cc(-c3ccoc3)c3c(n2)-c2ncccc2CC3)c1` yielded a Ratio [7] of less than 0.2 and a Ratio [8] of 1.36.
For `c1ccc(-c2cc(-c3ccco3)nc3c2oc2ccccc23)cc1`, the Ratio [7] was 1.11 and the Ratio [8] was less than 0.2.
`c1ccc(-c2cc(-c3ccco3)c3c(n2)-c2ncccc2CC3)nc1` showed a Ratio [7] of less than 0.2 and a Ratio [8] of 1.25.
`c1ccc2c(c1)OCc1c(-c3ccsc3)cc(-c3ccsc3)nc1-2` showed a Ratio [7] of 0.9 and a Ratio [8] of 1.42.
In the case of `c1ccc(-c2cc(-c3cccnc3)nc3c2COc2ccccc2-3)nc1`, the Ratio [7] is reported as less than 0.2 and the Ratio [8] is reported as 1.58.
With `c1ccc(-c2cc(-c3ccco3)c3oc4ccccc4c3n2)cc1` the Ratio [7] was 1.24 and the fold change (FC) [8] was less than 0.2.
Compound `c1ccc(-c2cc(-c3ccccn3)nc3c2Cc2ccccc2-3)cc1` has an inhibition [1] of 12.3% and an inhibition [2] of 0%.
Work on `c1ccc(-c2cc(-c3ccsc3)nc3c2Cc2ccccc2-3)nc1` yielded an IC50 (MCF7) greater than 50 µM, an IC50 (DU-145) greater than 50 µM and an IC50 [3] greater than 50 µM. For the same compound, the inhibition [4] was 3.5% and the inhibition [5] was 3.2%.
Work on `c1ccc(-c2cc(-c3cccnc3)c3c(n2)-c2ccsc2CC3)cc1` yielded a Ratio [7] of less than 0.2 and a Ratio [8] of 1.15.
`c1coc(-c2cc(-c3ccoc3)c3c(n2)-c2ccccc2OC3)c1` showed a Ratio [7] of 0.89 and a Ratio [8] of 1.2.
With `c1ccc(-c2cc(-c3ccsc3)nc3c2COc2ccccc2-3)cc1` the Ratio [7] was 1.13 and the Ratio [8] was 1.67.
`c1cncc(-c2cc(-c3ccncc3)c3c(n2)-c2ccsc2CC3)c1` gave a Ratio [7] of less than 0.2 and a Ratio [8] of 0.49.
With `c1ccc(-c2cc(-c3ccccn3)nc3c2oc2ccccc23)cc1` the Ratio [7] was less than 0.2 and the Ratio [8] was 1.15.
Compound `c1ccc(-c2cc(-c3cccs3)nc3c2Cc2ccccc2-3)nc1` has an IC50 (MCF7) of 43.3 µM, an IC50 (DU-145) greater than 50 µM and an IC50 [3] of 9.63 µM. It also gave an inhibition [4] of 4.5% and an inhibition [5] of 18.1%.
`c1csc(-c2cc(-c3ccoc3)c3c(n2)-c2ccccc2CC3)c1` showed a Ratio [7] of less than 0.2 and a Ratio [8] of 0.53.
`CC[C@@]1(O)C(=O)OCc2c1cc1n(c2=O)Cc2cc3ccccc3nc2-1` [CAMPTOTHECIN] showed an IC50 (MCF7) of 0.08 µM, an IC50 (DU-145) of 0.11 µM and an IC50 [3] of 0.26 µM.
`c1ccc(-c2cc(-c3ccsc3)c3c(n2)-c2ccccc2C3)nc1` showed an inhibition [4] of 1.1% and an inhibition [5] of 15%.
Work on `COc1cc([C@@H]2c3cc4c(cc3[C@@H](O[C@@H]3O[C@@H]5CO[C@@H](C)O[C@H]5[C@H](O)[C@H]3O)[C@H]3COC(=O)[C@H]23)OCO4)cc(OC)c1O` [ETOPOSIDE] yielded an IC50 (MCF7) of 0.73 µM, an IC50 [3] of 1.1 µM and an IC50 (HeLa) of 1.26 µM.
For `c1csc(-c2cc(-c3cccs3)c3c(n2)-c2ccccc2C3)c1`, the IC50 (MCF7) was greater than 50 µM, the IC50 (DU-145) was greater than 50 µM and the IC50 [3] was greater than 50 µM. The inhibition [4] was 4.7% and the inhibition [5] was 9.8%.
